Two compounds from ChEMBL document CHEMBL1146900, “New opioid designed multiple ligand from Dmt-Tic and morphinan pharmacophores” (J Med Chem, 2006) can be followed below.

Activity calls are given as the source filed them. The rule behind the calls is not given here. Non-standard residues stand in square brackets, D forms with d. Residues, ends and D or L forms follow the SMILES beside them. Dmt = Cc1cc(O)cc(C)c1C[C@H](N)C(=O)O; Tic = O=C(O)[C@@H]1Cc2ccccc2CN1; βAla = NCCC(=O)O

Assay [1] deals with T1, Kappa-type opioid receptor (Homo sapiens, UniProt P41145). Nature of the assay: Antagonist activity against human kappa opioid receptor expressed in CHO cells assessed as inhibition of U50488-stimulated [35S]GTPgammaS binding. The format is functional, cell-based. The method, boiled down: (§1)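 CHO membranes stably expressing a single human opioid receptor were incubated with agonist plus varying compound concentrations, and [35S]GTPγS binding was measured. Agonists: μ, DAMGO 200 nM; δ, SNC-80 100 nM; κ, U50,488 100 nM. Imax is the maximal percent inhibition of agonist-stimulated binding.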
T1 sequence (P41145 whole entry): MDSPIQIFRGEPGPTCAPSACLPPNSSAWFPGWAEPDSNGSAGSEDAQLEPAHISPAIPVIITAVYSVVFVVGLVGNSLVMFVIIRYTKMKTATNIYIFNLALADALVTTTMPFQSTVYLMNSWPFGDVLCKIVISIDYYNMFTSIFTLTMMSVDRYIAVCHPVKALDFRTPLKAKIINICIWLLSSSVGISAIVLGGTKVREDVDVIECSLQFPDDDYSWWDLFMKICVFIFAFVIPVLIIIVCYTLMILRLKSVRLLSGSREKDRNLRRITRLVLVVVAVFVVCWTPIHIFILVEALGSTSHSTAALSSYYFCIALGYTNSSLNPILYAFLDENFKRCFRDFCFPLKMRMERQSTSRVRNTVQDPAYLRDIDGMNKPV
On the technique in general: Binding of GTPγS marks nucleotide exchange on a G protein.

Assay [2] deals with Opioid receptors; mu & delta (Homo sapiens) (UniProt P41143+P35372). Kind of assay: Selectivity for delta opioid receptor over mu opioid receptor. The format is protein assay. The method, boiled down:
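Competition binding to membranes of CHO cells stably expressing human μ or δ opioid receptors, each receptor in separate membranes. Selectivity comes from comparing the affinities at the two receptors.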

Assay [3] concerns the target T2, Delta-type opioid receptor (Homo sapiens, UniProt P41143). Kind of assay: Agonist activity at human delta opioid receptor expressed in CHO cells assessed as stimulation of [35S]GTP-gamma-S binding. The format is functional, cell-based. The method, boiled down: (§2)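 Membranes from CHO cells stably expressing only the human μ, δ or κ opioid receptor were incubated with various concentrations of compound, and stimulation of [35S]GTPγS binding was measured. Emax is the maximal percent stimulation. EC50 is the concentration giving 50% of Emax. EC50 was not calculated when Emax was 30% or lower.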

Assay [4] deals with T1, Kappa-type opioid receptor. Kind of assay: Inhibition of [3H]U-69593 binding to human kappa opioid receptor expressed in CHO cells at 10 uM. The format is cell-based.
Assay [5] has as its target T2, Delta-type opioid receptor. Kind of assay: Antagonist activity against human delta opioid receptor expressed in CHO cells assessed as inhibition of SNC80-stimulated [35S]GTP-gamma-S binding. The format is functional, cell-based. The method, boiled down: as §1
For assay [6], the target named is T2, Delta-type opioid receptor. Nature of the assay: Displacement of [3H]naltrindole from human delta opioid receptor expressed in CHO cells. The format is cell-based. (Loss of bound radioactivity is the signal in a displacement assay; it reports binding, not function.)
Assay [7] has as its target T3, Mu-type opioid receptor (Homo sapiens, UniProt P35372). Kind of assay: Agonist activity at human mu opioid receptor expressed in CHO cells assessed as stimulation of [35S]GTP-gamma-S binding. The format is functional, cell-based. The method, boiled down:
as §2

Assay [8] addresses T1, Kappa-type opioid receptor. Nature of the assay: Displacement of [3H]U-69593 from human kappa opioid receptor expressed in CHO cells. The format is cell-based.
Assay [9] addresses T3, Mu-type opioid receptor. Kind of assay: Antagonist activity against human mu opioid receptor expressed in CHO cells assessed as inhibition of DAMGO-stimulated [35S]GTP-gamma-S binding. The format is functional, cell-based. The method, boiled down:
as §1

The target of assay [10] is T3, Mu-type opioid receptor. Kind of assay: Displacement of [3H]DAMGO from human mu opioid receptor expressed in CHO cells. The format is cell-based. The method, boiled down:
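Competition binding run on membranes prepared from CHO cells that stably express the human mu receptor.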

In assay [11] the target is T1, Kappa-type opioid receptor. Nature of the assay: Agonist activity at human kappa opioid receptor expressed in CHO cells assessed as stimulation of [35S]GTPgammaS binding. The format is functional, cell-based. The method, boiled down:
as §2

T3 sequence (P35372 whole entry): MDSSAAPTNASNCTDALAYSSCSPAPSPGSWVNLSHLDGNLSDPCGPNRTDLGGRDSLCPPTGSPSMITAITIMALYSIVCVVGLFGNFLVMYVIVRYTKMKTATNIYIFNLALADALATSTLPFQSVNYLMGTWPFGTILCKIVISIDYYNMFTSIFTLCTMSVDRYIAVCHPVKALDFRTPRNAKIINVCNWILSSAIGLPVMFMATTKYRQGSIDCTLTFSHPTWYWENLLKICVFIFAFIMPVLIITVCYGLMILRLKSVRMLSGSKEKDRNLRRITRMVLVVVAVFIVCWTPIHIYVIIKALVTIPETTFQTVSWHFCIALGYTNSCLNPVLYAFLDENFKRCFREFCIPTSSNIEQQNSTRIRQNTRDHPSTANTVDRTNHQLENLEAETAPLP
T2 sequence (P41143 whole entry): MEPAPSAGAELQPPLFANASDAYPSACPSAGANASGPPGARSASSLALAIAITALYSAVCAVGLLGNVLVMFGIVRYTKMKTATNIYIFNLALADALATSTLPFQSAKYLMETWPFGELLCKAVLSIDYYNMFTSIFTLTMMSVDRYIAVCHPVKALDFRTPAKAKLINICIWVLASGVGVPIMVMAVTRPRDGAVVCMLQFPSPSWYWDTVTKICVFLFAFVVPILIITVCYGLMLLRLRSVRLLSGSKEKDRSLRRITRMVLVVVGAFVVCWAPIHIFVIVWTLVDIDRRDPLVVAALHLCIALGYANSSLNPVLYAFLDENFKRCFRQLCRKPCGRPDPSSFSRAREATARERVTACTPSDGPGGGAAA
Chain of Opioid receptors; mu & delta (Homo sapiens) (P35372 whole entry, looked up): as the sequence (P35372 whole entry) above
Chain of Opioid receptors; mu & delta (Homo sapiens) (P41143 whole entry, looked up): as the sequence (P41143 whole entry) above

In general, IC50 refers to the concentration needed to halve the response being measured. For orientation: Emax means the size of the effect at its maximum, as opposed to the concentration needed. What is called inhibition is the drop in the measured response relative to a control, in per cent. The term Ki denotes the equilibrium dissociation constant of an inhibitor or competing ligand from its target. Higher therefore signals weaker binding. `Cc1cc(O)cc(C)c1C[C@H](N)C(=O)N1Cc2ccccc2C[C@H]1C(=O)NCCC(=O)O` (H-[Dmt]-[Tic]-[βAla]-OH): in assay [1], the IC50 entry was “Not Active” and the Imax entry was “inactive”. In [2], the Ratio Ki was 262. For the same compound, in [3], the outcome was inactive and the Emax was determined as 0.95%. Moreover, the inhibition in assay [4] is 62%. Besides, in assay [5], the IC50 came out at 10 nM and the Imax was 93%. For the same compound, the Ki in assay [6] was determined as 4.2 nM.
Broadly, the EC50 is the concentration needed to bring the measured effect to its halfway point. As for `Cc1cc(O)cc(C)c1C[C@H](N)C(=O)N1Cc2ccccc2C[C@H]1C(=O)NCCC(=O)Oc1ccc2c(c1)[C@@]13CCCC[C@H]1[C@@H](C2)N(CC1CCC1)CC3`, the EC50 on Mu-type opioid receptor [7] is 8.9 nM; in [3] it was 2.8 nM; in assay [11], 6 nM. The Emax on Mu-type opioid receptor [7] came to 79%; in [3], 18%; in assay [11], 130%. The result in [1] was inactive. For the same compound, the Ki is 0.28 nM in [8], 0.28 nM in assay [4], 0.69 nM on Mu-type opioid receptor [10] and 1.5 nM in assay [6]. The IC50 at Mu-type opioid receptor [9] was found to be 97 nM; in assay [5], 3.9 nM. Also, the Imax came out at 47% on Mu-type opioid receptor [9] and 84% in [5].
